In PubChem BioAssay:
Active and inactive are the calls of the source. Rule as the data show it, unless noted: active = inhibition above about 30%; inactive = the rest.

Key:
[1] = reducers of endogenous Her2 protein level, primary screen, SKBR3 breast tumor cells, AlphaScreen, ATP viability (AID 461;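 active = Her2 level under about 52% in both replicate screens, with viability over 70% of control, limit read from the data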;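 as to Her2 level: lower value means less Her2 protein in the cells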;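 as to viability: percent of carrier control wells set as 100% viability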); conditions: 18-24 h, measured here: SKBR3 viability, ATP luminescence, at 10 µM
[2] = target: Receptor tyrosine-protein kinase erbB-2 (Homo sapiens) (UniProt P04626); test: as above; conditions: 18-24 h, at 10 µM, stronger effect = lower value
Sequence of Receptor tyrosine-protein kinase erbB-2 (Homo sapiens) (P04626 whole entry, looked up): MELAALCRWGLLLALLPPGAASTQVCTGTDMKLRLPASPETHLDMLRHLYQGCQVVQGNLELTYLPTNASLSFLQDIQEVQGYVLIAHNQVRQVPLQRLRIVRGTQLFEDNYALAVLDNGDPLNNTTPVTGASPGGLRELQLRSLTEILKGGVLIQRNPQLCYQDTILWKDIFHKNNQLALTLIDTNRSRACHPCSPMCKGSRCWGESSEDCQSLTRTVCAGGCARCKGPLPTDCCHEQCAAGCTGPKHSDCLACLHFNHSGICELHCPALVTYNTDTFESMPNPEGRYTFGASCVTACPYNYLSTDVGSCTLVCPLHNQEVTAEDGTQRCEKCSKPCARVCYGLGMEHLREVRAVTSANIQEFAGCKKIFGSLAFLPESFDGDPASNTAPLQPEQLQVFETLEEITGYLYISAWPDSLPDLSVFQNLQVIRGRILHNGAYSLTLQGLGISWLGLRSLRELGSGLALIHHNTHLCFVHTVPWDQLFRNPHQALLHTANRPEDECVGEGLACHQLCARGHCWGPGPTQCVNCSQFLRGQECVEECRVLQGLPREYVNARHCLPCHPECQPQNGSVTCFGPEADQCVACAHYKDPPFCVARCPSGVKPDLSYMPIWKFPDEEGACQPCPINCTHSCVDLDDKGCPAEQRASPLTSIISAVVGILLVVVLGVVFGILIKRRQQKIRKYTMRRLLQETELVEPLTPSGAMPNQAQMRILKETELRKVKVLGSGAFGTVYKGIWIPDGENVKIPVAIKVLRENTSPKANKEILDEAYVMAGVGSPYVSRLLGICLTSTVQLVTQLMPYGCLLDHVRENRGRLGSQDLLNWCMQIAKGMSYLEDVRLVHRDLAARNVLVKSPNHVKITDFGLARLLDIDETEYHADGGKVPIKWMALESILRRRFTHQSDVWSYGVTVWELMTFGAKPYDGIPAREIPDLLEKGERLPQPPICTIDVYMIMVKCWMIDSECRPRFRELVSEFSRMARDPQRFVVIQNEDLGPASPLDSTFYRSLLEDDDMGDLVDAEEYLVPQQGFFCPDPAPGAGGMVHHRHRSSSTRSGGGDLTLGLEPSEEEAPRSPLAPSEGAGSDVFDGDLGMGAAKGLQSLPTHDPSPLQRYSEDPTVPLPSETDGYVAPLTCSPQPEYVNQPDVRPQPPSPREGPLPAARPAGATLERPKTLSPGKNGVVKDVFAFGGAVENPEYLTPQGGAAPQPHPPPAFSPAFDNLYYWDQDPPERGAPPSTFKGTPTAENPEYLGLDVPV

[3] = SK-BR-3 cell growth inhibitors, pilot screen, 24 h, human (AID 572;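 active = viability at or below 10% of carrier control in both of two separate runs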;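 also: compound exposure lasted between 18 and 24 h rather than exactly 24 h; 100% = carrier-treated control wells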); conditions: SK-BR-3 viability, CellTiter-Glo luminescence, at 10 µM, stronger effect = lower value
[4] = HUVEC growth inhibition – cell-based, human, primary screen (AID 575;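 active = viability at or below 30% in both replicate assays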;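 also: 100% = median of untreated cell wells with 0.1% DMSO on each plate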); conditions: HUVEC proliferation, CellTiter-Glo luminescence, 72 h; at 10 µM; stronger effect = lower value
Outline: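 Test system: primary human umbilical vein endothelial cells; medium: endothelial basal medium with 2% FBS plus growth supplements; dosing: 10 µM compound only; times: 72 h treatment at 37 °C; signal: CTG luminescence; read-out: % viability relative to median vehicle-well signal on each plate; control set: vehicle and MePR control wells; plate: 384-well, collagen-coated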

[5] = growth inhibitors of H69AR lung tumor, primary screen, human, duplicate replicates (AID 580;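 active = viability at or under a set limit in both replicates, limit being median viability minus 3 SD, cut at about 48% in these data, passing the limit was not always enough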;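 also: 100% = mean luminescence of untreated wells and 0% = no signal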); conditions: H69AR lung tumor cells viability, ATP luminescence, 72 h; at 10 µM; stronger effect = lower value
[6] = reversal of MRP1-mediated doxorubicin resistance, pilot screen, H69AR cells, doxorubicin co-treatment (AID 601;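 active = viability loss from added drug above about 55%, and viability with drug at most 40%, in both replicates, limit read from the data, passing the limit was not always enough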); conditions: CellTiter-Glo, 72 h, at 10 µM; for differential viability (reversal): stronger effect = higher value
[7] = 384-well plate pilot, post-Golgi transport modulator project, inhibition of yeast transport mutant growth (AID 636; in the data active = inhibition above about 31%); conditions: absorbance 615 nm, about 18 h, stronger effect = higher value
[8] = growth suppression of yeast trafficking mutant, preliminary HTS, modulators of trafficking downstream of Golgi apparatus project, 1536-format plate, OD 615 nm (AID 637); conditions: yeast transport mutant growth, absorbance 615 nm, 18 h; stronger effect = higher value
[9] = H69AR cells + 2 uM doxorubicin, measured here: viability with 2 uM doxorubicin, stronger effect = lower value
[10] = H69AR cells, compound alone cytotoxicity

SMILES | viability [1] | Her2 level [2] | viability [3] | viability [4] | viability [5] | differential viability (reversal) ([6]; H69AR cells + 2 uM doxorubicin) | viability [6, 9] | viability [6, 10] | inhibition [7] | inhibition [8]
COc1ccc(C)cc1NC(=O)c1nnn(Cc2cccc(F)c2)c1N | 85.5% | 102% (inactive) | 85.5% (inactive) | 64.9% (inactive) | 82.7% (inactive) | 9.66% (inactive) | 73% | 82.7% | -3.47% (inactive) | -5.9% (inactive)
C=CCn1c(=O)/c(=C/c2ccc(O)cc2)s/c1=C(/C#N)c1nnc2n1CCCCC2 | 93.5% | 103% (inactive) | 93.5% (inactive) | 83.4% (inactive) | 85.5% (inactive) | 8.51% (inactive) | 77% | 85.5% | -5.27% (inactive) | -2.83% (inactive)
COc1cccc(-n2nc(C(=O)Nc3ccc4c(c3)OCO4)c3ccccc3c2=O)c1 | 109% | 80.5% (inactive) | 109% (inactive) | 85.1% (inactive) | 92.2% (inactive) | 5.91% (inactive) | 86.3% | 92.2% | -2.16% (inactive) | -1.27% (inactive)
FC(F)(F)c1cccc(N2CCN(c3nnnn3-c3ccccc3)CC2)c1 | 85% | 88.5% (inactive) | 85% (inactive) | 81% (inactive) | 84.7% (inactive) | 0.31% (inactive) | 84.4% | 84.7% | -5.84% (inactive) | -2.22% (inactive)
CCOC(=O)c1cc(-c2ccco2)nc2c1c(C)nn2CCC#N | 96% | 101% (inactive) | 96% (inactive) | 98% (inactive) | 68.3% (inactive) | -16.2% (inactive) | 84.5% | 68.3% | 4.05% (inactive) | 3.97% (inactive)
CCCOC(=O)c1ccc(-c2c(C)noc2-c2ccc(OC)cc2O)o1 | 98% | 74.5% (inactive) | 98% (inactive) | 46.3% (inactive) | 75.8% (inactive) | -10.3% (inactive) | 86% | 75.8% | -4.81% (inactive) | -9.33% (inactive)
Cc1ccc(Nc2cc(-n3nc(C)cc3C)ncn2)cc1 | 96.5% | 97% (inactive) | 96.5% (inactive) | 70.7% (inactive) | 74.8% (inactive) | -7.74% (inactive) | 82.6% | 74.8% | -0.26% (inactive) | -1.97% (inactive)
CCN(CC)S(=O)(=O)c1ccc(F)cc1 | 116% | 106% (inactive) | 116% (inactive) | 98.7% (inactive) | 93% (inactive) | 5.97% (inactive) | 87.1% | 93% | -8.77% (inactive) | 4.13% (inactive)
CCN(Cc1cc2ccccc2[nH]c1=O)S(=O)(=O)c1ccccc1 | 110% | 112% (inactive) | 110% (inactive) | 98.4% (inactive) | 87.1% (inactive) | -12.7% (inactive) | 99.8% | 87.1% | -4.59% (inactive) | -2.38% (inactive)
Cc1nc(C)c(C(=O)Nc2ccc(C)c(F)c2)o1 | 92% | 80% (inactive) | 92% (inactive) | 117% (inactive) | 94.8% (inactive) | 15.5% (inactive) | 79.3% | 94.8% | -5.54% (inactive) | 1% (inactive)
O=C(COc1ncnc2ccccc12)NCc1ccc2c(c1)OCO2 | 100% | 96% (inactive) | 100% (inactive) | 92.8% (inactive) | 92.6% (inactive) | -1.82% (inactive) | 94.4% | 92.6% | -4.21% (inactive) | 4.92% (inactive)
Cc1nc2ccccn2c1C(=O)NCCCN1CCOCC1 | 91.5% | 94.5% (inactive) | 91.5% (inactive) | 109% (inactive) | 102% (inactive) | 5.8% (inactive) | 96.4% | 102% | -0.27% (inactive) | 4.59% (inactive)
Cc1ccc(C2c3sc(=O)[nH]c3SC3C(=O)NC(=O)C32)cc1 (stereo not given) | 94% | 87% (inactive) | 94% (inactive) | 111% (inactive) | 105% (inactive) | 6.17% (inactive) | 99.2% | 105% | -5.62% (inactive) | -4.29% (inactive)
O=C(NCCO)c1scc2c1OCCO2 | 104% | 92% (inactive) | 104% (inactive) | 91.8% (inactive) | 93.6% (inactive) | -7.95% (inactive) | 102% | 93.6% | -5.73% (inactive) | -1.8% (inactive)
COc1ccc(-c2cc(C(F)(F)F)nc(N3CCN(c4ccc(F)cc4)CC3)n2)cc1OC | 78.5% | 88% (inactive) | 78.5% (inactive) | 71.7% (inactive) | 85.5% (inactive) | 6.42% (inactive) | 79.1% | 85.5% | -2.97% (inactive) | 13.9% (inactive)
CC(=O)Nc1ccc(S(=O)(=O)NCC(C)NS(=O)(=O)c2ccc(NC(C)=O)cc2)cc1 (stereo not given) | 106% | 114% (inactive) | 106% (inactive) | 94.5% (inactive) | 98.6% (inactive) | 3.06% (inactive) | 95.5% | 98.6% | 0.13% (inactive) | -1.27% (inactive)
CC(=O)N1CCN=C1SCc1c(F)cccc1Cl | 102% | 105% (inactive) | 102% (inactive) | 73.1% (inactive) | 78.8% (inactive) | -5.06% (inactive) | 83.8% | 78.8% | 3.85% (inactive) | -1% (inactive)
CC1CCCCC1NC(=O)c1ccc(N2CCCC2=O)cc1 (stereo not given) | 112% | 106% (inactive) | 112% (inactive) | 111% (inactive) | 90.3% (inactive) | 7.01% (inactive) | 83.2% | 90.3% | -2.21% (inactive) | 2.79% (inactive)
COCCNC(=O)C(c1cccc(OC)c1)N(Cc1cccs1)C(=O)Cn1nnc2ccccc21 (stereo not given) | 110% | 82% (inactive) | 110% (inactive) | 105% (inactive) | 99.2% (inactive) | 4.64% (inactive) | 94.5% | 99.2% | -3.6% (inactive) | 1.48% (inactive)
CCCCn1c(NCCC)nc2c1c(=O)[nH]c(=O)n2C | 96% | 80% (inactive) | 96% (inactive) | 113% (inactive) | 93.7% (inactive) | 12.8% (inactive) | 81% | 93.7% | -3.51% (inactive) | -0.66% (inactive)
CCOc1ccc(-n2c(=O)cc(N3CCN(c4ccccc4)CC3)[nH]c2=O)cc1 | 94% | 84% (inactive) | 94% (inactive) | 96.1% (inactive) | 103% (inactive) | 7.43% (inactive) | 95.6% | 103% | -6.13% (inactive) | 6.07% (inactive)
COc1cccc(OCc2nc3ccccc3[nH]2)c1 | 86.5% | 110% (inactive) | 86.5% (inactive) | 101% (inactive) | 95.8% (inactive) | 7.5% (inactive) | 88.3% | 95.8% | -0.51% (inactive) | -5% (inactive)
Cc1cc(C)nc(SCc2nnc(SCc3ccccc3Cl)o2)n1 | 80% | 78.5% (inactive) | 80% (inactive) | 93.8% (inactive) | 79.5% (inactive) | -1.99% (inactive) | 81.5% | 79.5% | -3.29% (inactive) | 1.82% (inactive)
COC(=O)c1cc2oc(C)cc2n1CC(=O)N(C)c1ccccc1 | 93% | 92.5% (inactive) | 93% (inactive) | 83.2% (inactive) | 95.4% (inactive) | 7.45% (inactive) | 88% | 95.4% | -1.92% (inactive) | -2.17% (inactive)
CC1(C)CC(=O)C=C(Nc2ccc(F)cc2)C1 | 102% | 95% (inactive) | 102% (inactive) | 90.5% (inactive) | 96.5% (inactive) | 6.35% (inactive) | 90.1% | 96.5% | -0.39% (inactive) | -3.64% (inactive)
COc1ccc(OC)c(NC(=O)C2CCN(c3cc(-c4ccccc4)nc4ncnn34)CC2)c1 | 95.5% | 76.5% (inactive) | 95.5% (inactive) | 71% (inactive) | 75.4% (inactive) | -0.75% (inactive) | 76.1% | 75.4% | -0.66% (inactive) | -0.48% (inactive)
O=C(NCc1ccco1)C1CCN(C(=O)c2cc3sccc3n2Cc2ccc(F)cc2)CC1 | 94.5% | 62.5% (inactive) | 94.5% (inactive) | 56.1% (inactive) | 67.1% (inactive) | -6.56% (inactive) | 73.7% | 67.1% | -5.87% (inactive) | 5.74% (inactive)
CCOC(=O)CC(=O)Nc1c(C)cc(C)cc1C | 94.5% | 90.5% (inactive) | 94.5% (inactive) | 85% (inactive) | 102% (inactive) | 10.3% (inactive) | 91.8% | 102% | 2.57% (inactive) | -2.95% (inactive)
COc1ccc(-n2c(SCC(=O)Nc3ccc(C(=O)O)cc3)nnc2-c2cccs2)cc1 | 112% | 94% (inactive) | 112% (inactive) | 99.4% (inactive) | 109% (inactive) | 15.2% (inactive) | 93.4% | 109% | -1.97% (inactive) | -4.36% (inactive)
